Several values for one entry are separate records, joined by “and”; a condition that tells them apart may be missing. Identical values can stand only once. Marks after values point to notes of the source that are not given here.
How the values were obtained:
Type in all cases: in vivo, human
healthy subjects = assay: Safety and tolerability monitoring
Method in brief: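 All enrolled subjects were monitored on placebo or once-daily 10–600 mg oral capsules for up to 15 days. Monitoring covered vital signs, serum and plasma electrolytes, plasma renin activity, aldosterone, plasma and salivary cortisol, and adverse events coded by MedDRA 11.0 preferred term.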

[1] = test system: apolipoproteins (apo AI, apo AII, apo B, apo E); assay: Apolipoprotein concentrations by immunoturbidimetric methods in healthy subjects; conditions: for Apo AI: Mean % change from baseline (90% CI) / Apo AI: Mean % change vs placebo (90 % CI) / Apo AII: Mean % change from baseline (90% CI) / Apo AII: Mean % change vs placebo (90 % CI) / Apo B: Mean % change from baseline (90% CI) / Apo B: Mean % change vs placebo (90 % CI) / Apo E: Mean % change from baseline (90% CI) / Apo E: Mean % change vs placebo (90 % CI) / Ratio of apo B/apo AI: Mean % change from baseline (90% CI) / Ratio of apo B/apo AI: Mean % change vs placebo (90 % CI): day 14
Method in brief: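 Healthy adults took placebo or test compound (10, 100, 300, 600 mg) as capsules once daily with a low-fat meal for 14–15 days. Apo AI, AII, B and E were measured by immunoturbidimetry on a Roche Modular analyser. Values are percent change from baseline to Day 14, including all randomized subjects given at least one dose.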

[2] = test system: HDL-C, LDL-C, total cholesterol, triglycerides; assay: Lipid analyses; conditions: day 14
Method in brief: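 Placebo-controlled once-daily oral capsules (10–600 mg) with a low-fat meal for 14–15 days. Total cholesterol and triglycerides were measured by enzymatic methods. HDL-C was measured after dextran sulfate precipitation and centrifugation of LDL/VLDL. LDL-C was measured by a direct assay. Change from baseline was taken to Day 14 and to 2 weeks after the last dose. Emax models (Hill coefficient 1, baseline covariate) were used for HDL-C/LDL-C; linear models for total cholesterol and triglycerides.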

Compound: Cc1cc(C)c2c(c1)[C@@H](N(Cc1cc(C(F)(F)F)cc(C(F)(F)F)c1)c1nnn(C)n1)CCCN2C[C@H]1CC[C@H](C(=O)O)CC1 [evacetrapib]
- severity of adverse events (healthy subjects; 10–600 mg): mild to moderate
- tolerability (healthy subjects; 10–600 mg for up to 15 days): generally well tolerated
- changes in routine serum chemistries (liver transaminases, complete blood counts, urinalysis) (healthy subjects; in vivo): No clinically relevant changes
- effect on aldosterone (healthy subjects; multiple daily doses): no effect
- subjects reporting rash-related AEs (discontinued the study) (healthy subjects; two at 300 mg, two at 600 mg): Four
- Apo AI: Mean % change from baseline (90% CI) ([1]; 10 mg/day): 3.53 (−2.23, 9.30) %
- Apo AI: Mean % change vs placebo (90 % CI) ([1]; 10 mg/day): 15.29 (7.74, 22.84) ^** %
- Apo AII: Mean % change from baseline (90% CI) ([1]; 10 mg/day): −1.30 (−5.34, 2.73) %
- Apo AII: Mean % change vs placebo (90 % CI) ([1]; 10 mg/day): 4.29 (−0.90, 9.48) %
- Apo B: Mean % change from baseline (90% CI) ([1]; 10 mg/day): −8.09 (−13.41, −2.77) %
- Apo B: Mean % change vs placebo (90 % CI) ([1]; 10 mg/day): −15.05 (−22.68, −7.43) ^** %
- Apo E: Mean % change from baseline (90% CI) ([1]; 10 mg/day): 19.70 (5.10, 34.30) %
- Apo E: Mean % change vs placebo (90 % CI) ([1]; 10 mg/day): 8.36 (−2.89, 19.60) %
- Ratio of apo B/apo AI: Mean % change from baseline (90% CI) ([1]; 10 mg/day): −6.87 (−12.72, −1.02) %
- Ratio of apo B/apo AI: Mean % change vs placebo (90 % CI) ([1]; 10 mg/day): −26.63 (−34.88, −18.38) ^*** %
- Apo AI: Mean % change from baseline (90% CI) ([1]; 100 mg/day): 24.61 (20.07, 29.15) %
- Apo AI: Mean % change vs placebo (90 % CI) ([1]; 100 mg/day): 36.37 (27.66, 45.08) ^*** %
- Apo AII: Mean % change from baseline (90% CI) ([1]; 100 mg/day): 8.85 (4.69, 13.02) %
- Apo AII: Mean % change vs placebo (90 % CI) ([1]; 100 mg/day): 14.44 (7.16, 21.72) ^** %
- Apo B: Mean % change from baseline (90% CI) ([1]; 100 mg/day): −17.64 (−20.84, −14.43) %
- Apo B: Mean % change vs placebo (90 % CI) ([1]; 100 mg/day): −24.60 (−31.28, −17.92) ^*** %
- Apo E: Mean % change from baseline (90% CI) ([1]; 100 mg/day): 55.81 (36.13, 75.50) %
- Apo E: Mean % change vs placebo (90 % CI) ([1]; 100 mg/day): 44.47 (14.63, 74.30) ^* %
- Ratio of apo B/apo AI: Mean % change from baseline (90% CI) ([1]; 100 mg/day): −31.84 (−35.59, −28.09) %
- Ratio of apo B/apo AI: Mean % change vs placebo (90 % CI) ([1]; 100 mg/day): −51.60 (−59.36, −43.83) ^*** %
- Apo AI: Mean % change from baseline (90% CI) ([1]; 300 mg/day): 28.75 (23.70, 33.80) %
- Apo AI: Mean % change vs placebo (90 % CI) ([1]; 300 mg/day): 40.50 (31.66, 49.34) ^*** %
- Apo AII: Mean % change from baseline (90% CI) ([1]; 300 mg/day): 11.93 (7.75, 16.10) %
- Apo AII: Mean % change vs placebo (90 % CI) ([1]; 300 mg/day): 17.52 (10.86, 24.17) ^*** %
- Apo B: Mean % change from baseline (90% CI) ([1]; 300 mg/day): −18.85 (−22.45, −15.25) %
- Apo B: Mean % change vs placebo (90 % CI) ([1]; 300 mg/day): −25.81 (−32.59, −19.04) ^*** %
- Apo E: Mean % change from baseline (90% CI) ([1]; 300 mg/day): 76.75 (62.23, 91.28) %
- Apo E: Mean % change vs placebo (90 % CI) ([1]; 300 mg/day): 65.40 (40.39, 90.42) ^*** %
- Ratio of apo B/apo AI: Mean % change from baseline (90% CI) ([1]; 300 mg/day): −35.69 (−39.92, −31.46) %
- Ratio of apo B/apo AI: Mean % change vs placebo (90 % CI) ([1]; 300 mg/day): −55.45 (−63.26, −47.63) ^*** %
- decrease in apo B ([1]; 600 mg, Day 14, vs placebo): 26% and 26.1%
- decrease in apo B/AI ratio ([1]; 600 mg, Day 14, vs placebo): 56.5%
- Apo AI: Mean % change from baseline (90% CI) ([1]; 600 mg/day): 29.93 (24.51, 35.35) %
- Apo AI: Mean % change vs placebo (90 % CI) ([1]; 600 mg/day): 42% and 41.7% and 41.69 (32.70, 50.67) ^*** %
- Apo AII: Mean % change from baseline (90% CI) ([1]; 600 mg/day): 12.91 (8.06, 17.77) %
- Apo AII: Mean % change vs placebo (90 % CI) ([1]; 600 mg/day): 18.5% and 18.50 (11.71, 25.29) ^*** %
- Apo B: Mean % change from baseline (90% CI) ([1]; 600 mg/day): −19.17 (−22.94, −15.41) %
- Apo B: Mean % change vs placebo (90 % CI) ([1]; 600 mg/day): −26.14 (−32.97, −19.30) ^*** %
- Apo E: Mean % change from baseline (90% CI) ([1]; 600 mg/day): 85.48 (65.47, 105.49) %
- Apo E: Mean % change vs placebo (90 % CI) ([1]; 600 mg/day): 74.1% and 74.13 (47.95, 100.31) ^*** %
- Ratio of apo B/apo AI: Mean % change from baseline (90% CI) ([1]; 600 mg/day): −36.74 (−41.23, −32.25) %
- Ratio of apo B/apo AI: Mean % change vs placebo (90 % CI) ([1]; 600 mg/day): −56.50 (−64.39, −48.61) ^*** %
- HDL-C: Mean % change from baseline (90% CI) ([2]; 10 mg/day): 11.69 (4.39, 18.99) %
- HDL-C: Mean % change vs placebo (90 % CI) ([2]; 10 mg/day): 18.02 (9.76, 26.28) ^*** %
- LDL-C: Mean % change from baseline (90% CI) ([2]; 10 mg/day): −11.94 (−18.31, −5.57) %
- LDL-C: Mean % change vs placebo (90 % CI) ([2]; 10 mg/day): −13.59 (−21.83, −5.35) ^** %
- Total cholesterol: Mean % change from baseline (90% CI) ([2]; 10 mg/day): −4.92 (−15.93, 6.10) %
- Total cholesterol: Mean % change vs placebo (90 % CI) ([2]; 10 mg/day): −4.26 (−17.58, 9.06) %
- Triglycerides: Mean % change from baseline (90% CI) ([2]; 10 mg/day): −12.92 (−26.89, 1.06) %
- Triglycerides: Mean % change vs placebo (90 % CI) ([2]; 10 mg/day): 5.51 (−11.39, 22.40) %
- HDL-C: Mean % change from baseline (90% CI) ([2]; 100 mg/day): 59.28 (51.54, 67.02) %

From paper PMC4284021 (The Journal of Pharmacy and Pharmacology, 2014)
